HCV NS3 hel inh = blocks Hepatitis C virus NS3 helicase unwinding; NS3 helicase DNA unwinding, Cy5 molecular beacon fluorescence; inhibition, % at 10.9 µM; 290,000 tested, 0.56% active; AID 1800;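 active = inhibition above the mean of all tested compounds plus 3 SD, set per campaign, cut at about 35% in these data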;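 note: 0% = DMSO wells and 100% = thioflavine S control wells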
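Material: hepatitis C virus NS3 helicase domain fragment enzyme; measured by: Cy5 fluorescence, 0 and 60 min reads; control set: DMSO and thioflavine S; incubation: 60 min unwinding reaction at 25 °C after ATP addition; read-out basis: % inhibition from 60/0 min fluorescence ratio, DMSO 0%, thioflavine S 100%; repeats: singlicate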
HSF1 activator = increases HSF-1 driven luciferase reporter signal; activation, % at 9 µM; NIH3T3-HGL HSF-1 luciferase reporter, MG132, 8 h; 100% = twice DMSO control signal; 300,000 tested, 1.7% active;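 active = mean replicate activation of at least 50% with a set share of replicates each reaching 50%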;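 note: 0% = median of the neutral control wells and 100% = twice that signal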
HCV core dimer = blocks dimerization of HCV core protein; TR-FRET GST/Flag-core106 dimerization, 1536-well; inhibition, % at 5 µM; 300,000 tested, 0.33% active; AID 1899;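 active = inhibition above the mean of all tested compounds plus 3 SD, set per screening campaign, cut at about 45% in these data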
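Material: Tagged HCV core106 pair (GST and Flag) | Amount: GST-core106 13.5 nM, Flag-core106 17 nM | Medium: KF-containing HEPES buffer, pH 7.45, DTT, CHAPS, BSA | Reagent: Eu donor and XL665 acceptor anti-tag antibodies | Schedule: 4 h at 22.5 °C | Technique: Time-resolved FRET, ex 340 nm, em 617 and 671 nm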
HSP90 refold inh = inhibitors of HSP90 luciferase refolding in rabbit reticulocyte lysate | luciferase refolding luminescence, 3 h | inhibition, % at 5.6 µM | 290,000 tested, 0.91% active | AID 1789;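 active = inhibition above the screen-wide mean plus 3 SD, computed separately per campaign, cut at about 16% in these data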;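 note: 0% = DMSO wells and 100% = 60 µM geldanamycin wells; inhibitors lower the luminescence because luciferase stays unfolded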
HSF1 inhib = HSF1 inhibition. activity change, negative = inhibition, % at 7.5 µM (by protocol). AID 2098. 300,000 tested, 0.77% active. NIH3T3-HGL HSE-luciferase, MG132-induced, luminescence 8 h; stronger effect = lower value;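 active = more than half of replicate wells show activity change below -50%, luminescence cut by over half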;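 note: luciferase reports HSF-1 transcriptional activity via heat shock element; 0% = median of DMSO wells and -100% = zero luminescence signal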
DNA FID counter = fluorescent intercalator displacement, NS3 helicase counter-screen; DNA fluorescent intercalator displacement, fluorescence; inhibition, % at 7.9 µM; 290,000 tested, 0.17% active; AID 1845; in the data active = inhibition above about 37%;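 note: 0% = vehicle and 100% = reference compound; higher means more ethidium bromide displaced from hairpin DNA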
HSP90 inh confirm = HSP90 inhibition, confirmation assay; shares compounds with HSP90 refold inh; rabbit reticulocyte lysate, luciferase refolding luminescence, 3 h; AID 1846; 2,300 tested, 64% active; inhibition, % at 5.9 µM; in the data active = inhibition above about 18%;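 note: 0% = vehicle wells and 100% = reference inhibitor wells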
luciferase ctr = blocks native firefly luciferase in HSP90 counter-screen | shares compounds with HSP90 refold inh | purified native firefly luciferase, luminescence | inhibition, % at 5.9 µM | 2,300 tested, 48% active | AID 1847;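 active = inhibition above the mean inhibition of all tested sample wells plus 3 SD, cut at about 10% in these data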;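 note: 0% = DMSO with luciferase and 100% = wells lacking luciferase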
Target sequence (P08659 whole entry, looked up): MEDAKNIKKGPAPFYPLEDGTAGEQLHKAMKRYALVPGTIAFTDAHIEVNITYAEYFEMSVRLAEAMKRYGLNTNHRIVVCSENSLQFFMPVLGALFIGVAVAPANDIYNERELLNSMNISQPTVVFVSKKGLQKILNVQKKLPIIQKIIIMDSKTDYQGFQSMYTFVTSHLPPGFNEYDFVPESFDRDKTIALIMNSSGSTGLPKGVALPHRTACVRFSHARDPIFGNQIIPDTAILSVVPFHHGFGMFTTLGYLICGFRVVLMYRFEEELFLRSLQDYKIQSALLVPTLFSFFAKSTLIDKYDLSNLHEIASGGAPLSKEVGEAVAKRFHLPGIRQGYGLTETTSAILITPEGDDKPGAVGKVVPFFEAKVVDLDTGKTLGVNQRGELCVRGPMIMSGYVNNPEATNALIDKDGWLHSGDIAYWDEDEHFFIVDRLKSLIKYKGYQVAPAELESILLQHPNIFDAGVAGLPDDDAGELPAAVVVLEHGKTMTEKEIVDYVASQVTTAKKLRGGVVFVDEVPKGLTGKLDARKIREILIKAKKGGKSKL
* hit, by the source's call; u = inconclusive; x = no result given. Sampled rows, rich in hits. Any-hit rate of the full collection: about 3.9%.

SMILES | HCV NS3 hel inh | HSF1 activator | HCV core dimer | HSP90 refold inh | HSF1 inhib | DNA FID counter | HSP90 inh confirm | luciferase ctr
O=C(Nc1ccc(Br)cn1)c1coc(=O)c(Br)c1 | 13 | 23 | 1 | 30* | 0 | 4 | 21* | -6
C=CCNS(=O)(=O)c1cc2c3c(c1)CCN3C(=O)CC2 | 3 | 3 | 4 | -3 | 1 | -4 | x | x
CN(C)c1cccc(C(=O)Nc2ccc3nc4n(c(=O)c3c2)CCCCC4)c1 | -4 | 3 | -9 | -2 | -1 | -20 | x | x
O=C1C=C(c2ccccc2)CC(c2ccc(F)cc2)C1 (stereo unspecified) | x | 26 | 5 | x | 13 | x | x | x
Cc1c(/C(O)=C2\C(=O)C(=O)N(CCN(C)C)C2c2ccccc2)cnn1-c1ccccc1 (stereo unspecified) | -5 | -63 | 6 | 27* | -63* | -4 | 12 | -8
CCN(C(=O)c1ccc2c(=O)n3c(nc2c1)CCCCC3)c1cc(OC)ccc1OC | 5 | -2 | 2 | -5 | -4 | -66 | x | x
c1ccc(Nc2nc3ccccc3o2)cc1 | -2 | 43 | 0 | 3 | 24 | -3 | x | x
Cc1ccc(/C=C2\SC(=S)N(CCCC(=O)Nc3ccccn3)C2=O)cc1 | 7 | -71 | 10 | 34* | -67* | -2 | 39* | -18
C=CCOc1cccc(C2c3c(oc4ccc(F)cc4c3=O)C(=O)N2CCCN2CCOCC2)c1 (stereo unspecified) | x | -53 | -2 | x | -42 | x | x | x
O=C(O)c1cccc(Nc2ccnc(Nc3cccc(C(=O)O)c3)n2)c1 | 2 | -60 | -1 | 37* | -55* | 0 | 40* | 58*
CCC(C)[C@H](NC(=O)[C@H](Cc1ccccc1)n1c(=O)[nH]c2ccccc2c1=O)C(=O)N1CCC[C@@H]1C(=O)O (stereo partly specified) | 8 | 14 | 2 | -3 | 1 | -35 | x | x
COc1ccc2c(c1)sc1nc(-c3ccccc3)cn12 | -6 | -72 | 0 | 63* | -68* | -9 | 90* | 86*
O=C(O)c1cccc(N/N=C/c2ccc(OC(F)(F)F)cc2)c1 | -13 | -59 | -6 | 47* | -56* | -20 | 76* | 76*
COc1ccc(C(=O)/C=C/c2ccc(OC)c(COc3ccc(F)cc3)c2)cc1 | 2 | 7 | 5 | 24* | 13 | 6 | 21* | -12
O=C(CSc1ccc(-c2ccc(Cl)cc2)nn1)NC1CCCC1 | -8 | 9 | -3 | -3 | 3 | -18 | x | x
CCOc1ccc(OCc2ccc(C(=O)N3N=C(C(F)F)CC3(O)C(F)F)o2)cc1 (stereo unspecified) | -4 | 1 | 3 | 28* | 1 | -16 | 13 | -6
O=C(CNS(=O)(=O)c1ccccc1)OCC(=O)c1ccccc1Cl | 22 | -4 | -5 | 22* | 3 | -15 | -6 | -13
Cc1cccc(NC(=O)c2ccc3c(Cl)c4c(nc3c2)CCCC4)n1 | -6 | -44 | 10 | 17* | -41 | -5 | 58* | 47*
O=C(Nc1cccc(Br)c1)c1cc(=O)c2ccccc2o1 | 5 | 1 | -9 | 4 | 3 | 7 | x | x
O=C(O)c1ccc(/C=C/C(=O)c2ccc3c(c2)OCCCO3)cc1 | 3 | 4 | -2 | 51* | -12 | -21 | 65* | -4
COc1ccccc1N1CCN(c2ccnc3cc(Cl)ccc23)CC1 | -29 | -25 | -2 | -3 | -25 | -20 | x | x
Oc1ccccc1-c1cc(-c2ccc3c(c2)OCCO3)n[nH]1 | -10 | 37 | 3 | 21* | 13 | -7 | 38* | 35*
Cc1ccc(C(=O)Nc2nc3ccccc3[nH]2)cc1 | 1 | -9 | 13 | 86* | -25 | -10 | 89* | 85*
COc1cccc(C(C(=O)NC(C)(C)C)N(C(=O)CCC(=O)Nc2cc(C)on2)C(C)(C)C)c1OC (stereo unspecified) | 4 | 8 | -4 | -1 | -3 | -31 | x | x
O=C1CN(C(=O)CNCc2ccc(Cl)cc2)c2ccccc2N1 | 0 | 4 | 0 | 25* | 9 | 2 | -13 | -11
SMILES | HCV NS3 hel inh | HSF1 activator | HCV core dimer | HSP90 refold inh | HSF1 inhib | DNA FID counter | HSP90 inh confirm | luciferase ctr
CC(C)N(C(=O)Nc1ccc2nsnc2c1)C(C)C | 12 | 15 | -3 | 29* | -6 | -4 | 8 | -2
O=C(Nc1ccc2oc(-c3ccncc3)nc2c1)c1ccccc1 | -10 | -1 | -1 | -2 | 4 | 0 | x | x
Cc1c(C(=O)Oc2ccc(-c3cnc4ccccc4n3)cc2)cccc1[N+](=O)[O-] | 3 | 36 | 2 | -2 | 18 | 0 | x | x
CCOc1nc(N2CCOCC2)nc(N2CCOCC2)n1 | 13 | 4 | -2 | 1 | 5 | -5 | x | x
CC(C)CNC(=O)C1Nc2ccccc2C2C=CCC12 (stereo unspecified) | x | 13 | 19 | x | 7 | x | x | x
COC(=O)c1c(NC(=O)CCC(=O)O)sc(Cc2ccccc2)c1C | -3 | -2 | 5 | -3 | 0 | -27 | x | x
CC1(NC(=O)NCc2ccccc2)CCS(=O)(=O)C1 (stereo unspecified) | 2 | -5 | -2 | 5 | -7 | -2 | x | x
CCCc1ccc(-c2ccc(/C=C/C(=O)O)cc2)nc1 | 3 | -44 | 5 | 59* | -32 | -18 | 82* | 51*
CC(C)Oc1ccc(/C(O)=C2/C(=O)C(=O)N(Cc3cccnc3)C2c2ccco2)cc1 (stereo unspecified) | 10 | -47 | 0 | 20* | -34 | -27 | 3 | 15*
COc1ccc(C(=O)c2coc3ccc(O)c(CN4CCCCC4)c23)cc1 | -5 | -1 | -2 | 47* | 1 | 4 | -1 | -10
COc1ccc2c(c1)c(C(=O)CN1CCOCC1)c(C)n2C | 1 | 5 | 1 | 3 | -4 | 5 | x | x
CC(=O)Nc1ccc(NC(=O)C(C)OC(=O)C(C)SCC(=O)Nc2ccc(C)cc2)cc1 (stereo unspecified) | x | -8 | -5 | x | 2 | x | x | x
COc1ccc2nc(Nc3ccc4c(c3)OCO4)sc2c1 | -8 | 24 | -6 | 4 | 3 | -2 | x | x
CC1CN(C(=O)COC(=O)c2ccc(C#N)cc2)CC(C)O1 (stereo unspecified) | 15 | 5 | -6 | 48* | 2 | -5 | -2 | -4
COc1ccc(/C=N/Nc2nc3ccccc3s2)cc1O | -14 | -34 | x | 22* | -18 | 0 | 55* | 49*
Cc1ccc(NCc2nc3ccccc3n2C)c(C)c1 | -7 | 64* | 1 | 28* | 33 | -17 | 45* | 39*
Cc1cc(C(=O)Cn2nc(C(=O)O)c3ccccc3c2=O)c(C)n1-c1ccccc1 | -7 | -51 | 15 | 25* | -38 | -2 | 62* | 31*
S=c1nc(SCc2ccccc2)[nH]c2ccccc12 | 7 | u | 65* | 3 | 27 | -10 | x | x
